# Measurements gathered from unrelated publications.
# Protocols differ between the studies behind these lines.
# IRAK4: Interleukin-1 receptor-associated kinase 4 (IRAK4, Homo sapiens, UniProt Q9NWZ3)
# Nuclear receptor subfamily 4 group A member 2: Nuclear receptor subfamily 4 group A member 2 (Homo sapiens, UniProt P43354)
# P2RY14: P2Y purinoceptor 14 (P2RY14, Homo sapiens, UniProt Q15391)
# TNIK: TRAF2 and NCK-interacting protein kinase (TNIK, Homo sapiens, UniProt Q9UKE5)
# CDKL1: Cyclin-dependent kinase-like 1 (CDKL1, Homo sapiens, UniProt Q00532)
Compound,target,assay,test system,conditions,quantity,value
C#Cc1cnc(Nc2ccc(CO)cc2)nc1Nc1ccccc1C(=O)NC,IRAK4,"enzyme activity, inhibitor, radiometric",,1 µM,remaining activity,1.23%
N#Cc1ccc(NC(=O)Nc2ccccc2)cc1,"TGF-beta receptor type-1 (TGFBR1, Homo sapiens, UniProt P36897)","cell-free assay, competition with immobilised ligand",,25 µM,remaining binding,81%
CCCCCCCCC(=O)c1cc(O)c(O)c(O)c1,Nuclear receptor subfamily 4 group A member 2,"thermal stability, DSF",,100 µM,ΔTm,-2.52 °C
Cc1ccc(OCC(=O)N[C@@H](Cc2c[nH]c3ccccc23)C(=O)OC(C)C)cc1,P2RY14,"cAMP, antagonist",HEK293,0.1 µM,inhibition,110%
CCN1/C(=C/C(C)=O)Sc2ccc(F)cc21,"Corticotropin-releasing factor receptor 1 (CRHR1, Homo sapiens, UniProt P34998)","ligand displacement, radioligand",,10 µM,inhibition,0%
CCCCCCCC(=O)c1cc(OC)c(OC)c(OC)c1CC(=O)OCC,Nuclear receptor subfamily 4 group A member 2,"thermal stability, DSF",,100 µM,ΔTm,-1.02 °C
COc1ccc2oc(-c3ccc4nc(N)oc4c3)c/c(=N\c3ccccc3NC(=O)CCN)c2c1,"Eukaryotic elongation factor 2 kinase (EEF2K, Homo sapiens, UniProt O00418)",binding,,1 µM,remaining binding,101%
C#Cc1cc(-c2cc(Nc3nc(N[C@@H](C)c4ccc(F)cn4)ncc3Cl)n[nH]2)ccc1C=O,TNIK,"enzyme activity, inhibitor",,0.2 µM,inhibition,56.6%
O=C(COc1ccc(Cl)cc1)N[C@@H](Cc1c[nH]c2ccccc12)C(=O)O,P2RY14,"cAMP, antagonist",HEK293,0.1 µM,inhibition,47.6%
Cc1cc(O)c(-c2ccc([C@@H](C)CN(C)C)cc2)c2c1[nH]c(=O)c1sccc12,TNIK,"enzyme activity, inhibitor",,0.1 µM,inhibition,10.5%
CC(C)OC(=O)[C@H](Cc1c[nH]c2ccccc12)NC(=O)c1cccs1,P2RY14,"cAMP, antagonist",HEK293,0.1 µM,inhibition,70.3%
CCN(CC)CCCC(C)Nc1ccnc2cc(Cl)ccc12 (stereo not shown),Nuclear receptor subfamily 4 group A member 2,"thermal stability, DSF",,100 µM,ΔTm,0.14 °C
O=C(N[C@@H](Cc1c[nH]c2ccccc12)C(=O)O)c1c[nH]c2ccccc12,P2RY14,"cAMP, antagonist",HEK293,0.1 µM,inhibition,36.7%
COC(=O)c1cn(C)c2ccc(-c3cccnc3)cc12,Nuclear receptor subfamily 4 group A member 2,"thermal stability, DSF",,100 µM,ΔTm,-0.46 °C
CS(=O)(=NC#N)c1ccccc1Nc1nc(Nc2ccnc(CO)c2)ncc1Cl (stereo not shown),IRAK4,"enzyme activity, inhibitor, radiometric",,1 µM,remaining activity,4.68%
CCCCC(=O)Nc1ccc(-c2ccc3ncn(CCC)c(=O)c3c2)cn1,CDKL1,"binding, competition with immobilised ligand",,0.5 µM,remaining binding,75%
O=C(COc1ccccc1)N[C@@H](Cc1c[nH]c2ccccc12)C(=O)O,P2RY14,"cAMP, antagonist",HEK293,0.1 µM,inhibition,82.7%
CCC(C)(C)C(=O)O[C@H]1C[C@@H](C)C=C2C=C[C@H](C)[C@H](CC[C@@H]3C[C@@H](O)CC(=O)O3)[C@H]21,Nuclear receptor subfamily 4 group A member 2,"thermal stability, DSF",,100 µM,ΔTm,-11 °C
CC(C)OC(=O)[C@H](Cc1c[nH]c2ccccc12)NC(=O)COc1ccc(Cl)cc1,P2RY14,"cAMP, antagonist",HEK293,0.1 µM,inhibition,39.6%
C=C1C(=O)O[C@@H]2C[C@@]3(C)CCCC(=C)[C@@H]3C[C@H]12,Nuclear receptor subfamily 4 group A member 2,"thermal stability, DSF",,100 µM,ΔTm,-0.65 °C
CNC(=O)c1ccccc1Nc1nc(Nc2ccc(CO)nc2)ncc1Cl,IRAK4,"enzyme activity, inhibitor, radiometric",,1 µM,remaining activity,1.87%
CC(C)n1c(/C=C/C(O)CC(O)CC(=O)O)c(-c2ccc(F)cc2)c2ccccc21 (stereo not shown),Nuclear receptor subfamily 4 group A member 2,"thermal stability, DSF",,100 µM,ΔTm,-0.62 °C
CC(C)OC(=O)[C@H](Cc1c[nH]c2ccccc12)NC(=O)c1ccc2nccnc2c1,P2RY14,"cAMP, antagonist",HEK293,0.1 µM,inhibition,89.6%
CNS(=O)(=O)c1ccc(Nc2ncc(C(F)(F)F)c(N3CCC[C@](C)(O)C3)n2)c(C)c1,"Serine/threonine-protein kinase ULK1 (ULK1, Homo sapiens, UniProt O75385)","binding, competition with immobilised ligand",,1 µM,remaining binding,11%
C1=C/COCc2cc(ccc2OCCN2CCCC2)Nc2nccc(n2)-c2cccc(c2)COC/1,CDKL1,binding,,0.1 µM,remaining binding,89%
CC(C)OC(=O)[C@H](Cc1c[nH]c2ccccc12)NC(=O)c1ccc2ccccc2n1,P2RY14,"cAMP, antagonist",HEK293,0.1 µM,inhibition,55.4%
O=C(O)CCc1nc(-c2ccccc2)c(-c2ccccc2)o1,Nuclear receptor subfamily 4 group A member 2,"thermal stability, DSF",,100 µM,ΔTm,-0.6 °C
NC/C(=C\F)COc1cccc(Cn2c(=S)[nH]c(=O)c3[nH]cnc32)c1,"Eosinophil peroxidase (Homo sapiens, UniProt P11678)","enzyme activity, inhibitor",,10 µM,remaining activity,90.7%
